Test results as given in ChEMBL document CHEMBL2034823, “Synthesis and antiviral activity of certain second generation methylenecyclopropane nucleosides” (Bioorg Med Chem, 2012).

How the values were obtained:
[1] = test system: Human betaherpesvirus 5; assay: Antiviral activity against HCMV infected in human HFF cells assessed as reduction in cytopathic effect after 8 days by plaque reduction assay; format: functional, organism-based; conditions: Human betaherpesvirus 5, HFF, 192 h
In short: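 HFF monolayers seeded 2 days ahead and infected with AD169 at about 30 plaques per well, with 1 h adsorption. Compound was then added in MEM with 2% FBS, L-glutamine, penicillin, gentamycin and pooled human gamma globulin. After 8 days, neutral red stain and plaque counts by stereomicroscope. EC50 interpolated. Duplicate wells.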

[2] = Cytotoxicity against human HFF cells after 3 to 8 days by crystal voilet staining; format: cell-based
In short: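 Uninfected HFF cells exposed to the same concentrations as in the CPE assays (3 days for HSV, 7 for VZV, […]). Stained with crystal violet. CC50 is the concentration reducing cell number by 50%. Duplicate wells.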

[3] = test system: Human gammaherpesvirus 4; assay: Antiviral activity against EBV Akata infected in human Akata cells assessed as reduction in viral DNA after 72 hrs by hybridization assay; format: functional, organism-based; conditions: human gammaherpesvirus 4, Akata
In short: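 Akata cells kept in RPMI 1640 with 10% FBS, L-glutamine, penicillin and gentamicin. Latent infection was switched to productive by adding goat anti-human IgG, and cells were seeded into compound dilutions made in growth medium. After 72 h the DNA was denatured and blotted onto nylon membrane. Viral DNA was measured with a digoxigenin-labeled probe plus anti-hapten antibody. EC50 is the concentration halving viral DNA. Duplicate wells.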

[4] = Cytotoxicity against human Akata cells after 7 days by Cell-Titer Glo assay; format: cell-based
In short: (§1)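 Uninfected Akata, BCBL1, HSB-2 or MOLT-3 cells incubated with compound for seven days under the matching antiviral-assay conditions. CellTiter-Glo added and luminescence read. CC50 is the concentration reducing cell number by 50%.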

[5] = Cytotoxicity against human HSB2 cells after 7 days by Cell-Titer Glo assay; format: cell-based, CCRF-HSB-2; in short: as §1
[6] = Antiviral activity against HHV-6B infected in human Molt3 cells assessed as reduction in viral DNA after 7 days by hybridization assay; format: functional, cell-based, Human herpesvirus 6B; conditions: Human betaherpesvirus 6B, MOLT-3, 168 h
In short: (§2)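 Compound serially diluted in medium. Uninfected HSB-2 cells were infected with HHV-6A (GS)-infected HSB-2 cells, and Molt-3 cells with HHV-6B (Z29)-infected Molt-3 cells. Incubation 7 days at 37 °C. Lysis in 4.5 M NaCl/1.2 M NaOH, then transfer to nylon membrane. Viral DNA quantified by digoxigenin-probe hybridization and EC50 calculated. Duplicate wells.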

[7] = Cytotoxicity against human MOLT3 cells after 7 days by Cell-Titer Glo assay; format: cell-based, MOLT-3; in short: as §1
[8] = test system: Human gammaherpesvirus 8; assay: Antiviral activity against HHV-8 infected in human BCBL1 cells assessed as reduction in viral DNA after 7 days by qPCR analysis; format: functional, organism-based; conditions: Human gammaherpesvirus 8, BCBL1, 168 h
In short: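 BCBL1 cells kept in RPMI 1640 with 10% FBS, penicillin, gentamycin and L-glutamine. Lytic infection induced with phorbol 12-myristate 13-acetate, then cells added to triplicate compound dilutions. Incubation 7 days at 37 °C in humidified CO2. EC50 is the concentration halving viral DNA accumulation.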

[9] = Cytotoxicity against human BCBL1 cells after 7 days by Cell-Titer Glo assay; format: cell-based; in short: as §1
[10] = Antiviral activity against HHV-6A infected in human HSB2 cells assessed as reduction in viral DNA after 7 days by hybridization assay; format: functional, cell-based, Human herpesvirus 6A; conditions: Human betaherpesvirus 6A, HSB2, 168 h; in short: as §2
[11] = test system: Human alphaherpesvirus 1; assay: Antiviral activity against HSV-1 infected in human HFF cells assessed as reduction in cytopathic effect after 3 days by crystal violet staining; format: functional, organism-based; conditions: Human alphaherpesvirus 1, HFF, 72 h
In short: (§3)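 Compound diluted over HFF monolayers, then HSV-1 (E-377) or HSV-2 (MS) added at MOI about 0.01 PFU/cell. Held 3 days in humidified 5% CO2. Stained 4 h with 0.1% crystal violet in formalin, rinsed, dried 24 h, and absorbance read at 595 nm. EC50 is 50% CPE reduction. Duplicate wells.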

[12] = test system: Human alphaherpesvirus 2; assay: Antiviral activity against HSV-2 infected in human HFF cells assessed as reduction in cytopathic effect after 3 days by crystal violet staining; format: functional, organism-based; conditions: Human alphaherpesvirus 2, HFF, 72 h; in short: as §3
[13] = test system: Human alphaherpesvirus 3; assay: Antiviral activity against VZV infected in human HFF cells assessed as reduction in cytopathic effect after 7 days by crystal violet staining; format: functional, organism-based; conditions: Human alphaherpesvirus 3, HFF, 168 h

SMILES	IC50 [1] [µM]	IC50 [3] [µM]	IC50 [6] [µM]	IC50 [8] [µM]	IC50 [10] [µM]	IC50 [11] [µM]	IC50 [12] [µM]	IC50 [13] [µM]	CC50 [2] [µM]	CC50 at 168 h [4] [µM]	CC50 at 168 h [5] [µM]	CC50 at 168 h [7] [µM]	CC50 at 168 h [9] [µM]
CCCCCCCCOc1nc(N)nc2c1ncn2/C=C1/CC1(CO)CO	29	13	11.5	> 20	> 20	> 300	> 300	> 100	> 300	> 20	> 20	> 20	> 20
Nc1nc(OCc2ccccc2)c2ncn(/C=C3/CC3(CO)CO)c2n1	45	> 20	> 20	> 20	> 20	> 300	> 300	53	> 300	> 20	> 20	> 20	> 20
CSc1nc(N)nc2c1ncn2/C=C1/CC1(CO)CO	> 50	11.4	11.6	> 20	> 100	> 300	> 300	> 60	> 300	> 20	> 100	> 20	> 20
CCCSc1nc(N)nc2c1ncn2/C=C1/CC1(CO)CO	42	> 20	14.3	> 20	63	> 300	> 300	> 300	> 300	> 20	98	> 20	> 20
CCCCSc1nc(N)nc2c1ncn2/C=C1/CC1(CO)CO	> 50	2.5	7	> 20	75	> 300	> 300	> 300	> 300	> 20	89	> 20	> 20
Nc1nc(SC2CCCC2)c2ncn(/C=C3/CC3(CO)CO)c2n1	> 50	0.9	9.9	> 20	35	> 300	> 300	> 300	> 300	> 20	91	> 20	> 20
CCCCCCSc1nc(N)nc2c1ncn2/C=C1/CC1(CO)CO	> 50	7.1	5.4	> 20	> 20	> 300	> 300	> 300	> 300	> 20	60	> 20	> 20
CCCCCCCCSc1nc(N)nc2c1ncn2/C=C1/CC1(CO)CO	20	> 20	11	> 20	> 20	> 300	> 300	> 60	> 300	> 20	60	> 20	> 20
Nc1nc(SCc2ccccc2)c2ncn(/C=C3/CC3(CO)CO)c2n1	> 50	3.1	> 20	> 20	88	> 300	> 300	> 60	> 300	> 20	> 100	> 20	> 20
Nc1nc(N)c2nc[nH]c2n1 [2,6-DIAMINOPURINE]	> 300	11	16	30	> 20	> 300	> 300	> 300	> 300	> 20	> 20	> 20	67

The next compounds have a lower IC50 [1] than those just listed; values first:

IC50 [1] [µM]	IC50 [3] [µM]	IC50 [6] [µM]	IC50 [8] [µM]	IC50 [10] [µM]	IC50 [11] [µM]	IC50 [12] [µM]	IC50 [13] [µM]	SMILES	CC50 [2] [µM]	CC50 at 168 h [4] [µM]	CC50 at 168 h [5] [µM]	CC50 at 168 h [7] [µM]	CC50 at 168 h [9] [µM]
17	20	> 20	> 20	> 20	> 300	> 300	13.9	COCCOc1nc(N)nc2c1ncn2/C=C1/CC1(CO)CO	> 300	> 20	> 20	> 20	> 20
5.6	1.4	8.9	19	> 20	> 300	> 300	> 300	Nc1nc(OCC(F)(F)F)c2ncn(/C=C3/CC3(CO)CO)c2n1	> 300	> 20	> 20	> 20	> 20
4	3.1	7.5	> 20	70	> 300	> 300	> 60	CC(C)Sc1nc(N)nc2c1ncn2/C=C1/CC1(CO)CO	> 300	> 20	94	> 20	> 20
1.4	45	8	3	1.3	> 100	> 100	> 100	Nc1nc2c(ncn2/C=C2/CC2(CO)CO)c(=O)[nH]1 [FILOCICLOVIR]	> 300	> 20	> 20	> 20	> 20
0.5	0.5	> 20	> 20	> 20	> 300	> 300	> 60	CCCCCOc1nc(N)nc2c1ncn2/C=C1/CC1(CO)CO	259	> 20	> 20	> 20	> 20
